This is an account of results in ChEMBL document CHEMBL1127399, “4,7 beta-Dimethyl-4-azacholestan-3-one (MK-386) and related 4-azasteroids as selective inhibitors of human type 1 5 alpha-reductase” (J Med Chem, 1994).

The target in assay [1] is T1, 3-oxo-5-alpha-steroid 4-dehydrogenase 2 (Homo sapiens, UniProt P31213).
T1 sequence (P31213 whole entry): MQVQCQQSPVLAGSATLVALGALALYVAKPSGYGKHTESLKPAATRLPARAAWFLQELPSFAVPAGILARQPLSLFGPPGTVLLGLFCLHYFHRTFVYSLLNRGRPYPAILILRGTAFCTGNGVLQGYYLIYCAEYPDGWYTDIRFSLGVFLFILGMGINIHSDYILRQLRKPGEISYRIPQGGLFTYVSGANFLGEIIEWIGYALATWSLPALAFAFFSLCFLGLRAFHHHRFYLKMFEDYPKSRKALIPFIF
Kind of assay: Inhibition of type 2 steroid-5-alpha-reductase. The method in brief: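 Baculovirus-expressed recombinant human type 2 5α-reductase preincubated 18 h at 4 °C with inhibitor (1–10 000 nM, serially diluted from ethanol) in 40 mM sodium citrate pH 5.5, 500 μM NADPH, 1 mM DTT, 1 mg/mL BSA. Conversion of [7-³H]testosterone to DHT monitored by HPLC. IC50 averaged over at least three determinations.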

In assay [2] the target is T2, 3-oxo-5-alpha-steroid 4-dehydrogenase 1 (Homo sapiens, UniProt P18405).
T2 sequence (P18405 whole entry): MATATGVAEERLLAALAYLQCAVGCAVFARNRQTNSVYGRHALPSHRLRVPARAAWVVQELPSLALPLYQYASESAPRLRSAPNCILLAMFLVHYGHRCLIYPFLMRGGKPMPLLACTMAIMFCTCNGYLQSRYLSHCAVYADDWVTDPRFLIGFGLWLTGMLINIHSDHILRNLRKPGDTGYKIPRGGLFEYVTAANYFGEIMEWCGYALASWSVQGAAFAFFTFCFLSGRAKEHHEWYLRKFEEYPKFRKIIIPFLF
Kind of assay: Inhibition of type 1 steroid-5-alpha-reductase. Summed up:
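Baculovirus-expressed recombinant human type 1 5α-reductase preincubated 18 h at 4 °C with inhibitor (0.1–1000 nM, serial dilutions from ethanol) in 40 mM sodium phosphate pH 7.0, 500 μM NADPH, 1 mM DTT, 1 mg/mL BSA. Reaction started with [7-³H]testosterone (final 0.3 μM) plus NADPH, 90 min at 37 °C; T and DHT separated by HPLC. IC50, mean of ≥3 determinations.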

Bounds are passed on as bounds.

`CCC[C@H]1C=C2NC(=O)CC[C@]2(C)C2CC[C@]3(C)C(C(C)CCCC(C)C)CCC3C21` (stereo not given in full): the half-inhibitory concentration (IC50) in assay [1] is 0.713 µM; in assay [2] it was 0.058 µM.

For the molecule `CC(C)CCCC(C)C1CCC2C3C(CC[C@]12C)[C@@]1(C)CCC(=O)NC1C[C@@H]3c1ccccc1` (stereo not given in full), the IC50 in assay [1] is 0.443 µM; in assay [2], over 1 µM.

In the case of `CCC[C@H]1C=C2N(C)C(=O)CC[C@]2(C)C2CC[C@]3(C)C(C(C)CCCC(C)C)CCC3C21` (stereo not given in full), the IC50 stood at 0.0054 µM in assay [1] and 0.0084 µM in assay [2].

Take `CC[C@H]1C=C2N(C)C(=O)CC[C@]2(C)C2CC[C@]3(C)C(C(C)CCCC(C)C)CCC3C21` (stereo not given in full): the half-maximal inhibitory concentration (IC50) in assay [1] was 2.12 µM; in assay [2], 0.0095 µM.

As for `CC(C)CCCC(C)C1CCC2C3C(CC[C@]12C)[C@@]1(C)CCC(=O)N(C)C1=C[C@@H]3c1ccccc1` (stereo not given in full), the figures for the IC50 in assay [1] and in assay [2] were 2.17 µM and over 1 µM, respectively.

The molecule `CC(C)CCCC(C)C1CCC2C3CC=C4N(C)C(=O)CC[C@]4(C)C3CC[C@]12C` (stereo not given in full) showed a half-maximal inhibitory concentration (IC50) in assay [2] of 0.0043 µM.

Turning to `CC(C)CCCC(C)C1CCC2C3C(CC[C@]12C)[C@@]1(C)C=CC(=O)NC1C[C@@H]3C` (stereo not given in full), the IC50 in assay [1] was 0.298 µM; in assay [2] it was 0.0016 µM.

As to `CCC[C@H]1CC2N(C)C(=O)CC[C@]2(C)C2CC[C@]3(C)C(C(C)CCCC(C)C)CCC3C21` (stereo not given in full), the figures for the half-inhibitory concentration (IC50) in assay [1] and in assay [2] were 0.58 µM and 0.02 µM, respectively.

On to `CC[C@H]1CC2N(C)C(=O)CC[C@]2(C)C2CC[C@]3(C)C(C(C)CCCC(C)C)CCC3C21` (stereo not given in full), for which the IC50 in assay [1] is 0.33 µM; in assay [2] it was 0.0057 µM.

For the molecule `C=CCN1C(=O)CC[C@]2(C)C3CC[C@]4(C)C(C(C)CCCC(C)C)CCC4C3[C@@H](C)CC12` (stereo not given in full), the IC50 in assay [1] was 1.3 µM; in assay [2], 0.042 µM.

Consider `CC(C)CCCC(C)C1CCC2C3C(CC[C@]12C)[C@@]1(C)C=CC(=O)N(C)C1C[C@@H]3C` (stereo not given in full), for which the 50% inhibitory concentration (IC50) in assay [1] was 0.125 µM; in assay [2] it was 0.002 µM.

Take `CC(C)CCCC(C)[C@H]1CCC2C3C(CC[C@@]21C)[C@@]1(C)CCC(=O)N(C)C1C[C@@H]3C` (stereo not given in full): the IC50 in assay [1] amounted to 0.154 µM; in assay [2], 0.0009 µM.

For `C[C@]12CCC3C(CNC4=CC(=O)CC[C@@]43C)C1CCC2C(=O)NC(c1ccccc1)c1ccccc1` (stereo not given in full), the concentration for half-maximal inhibition (IC50) in assay [1] is under 0.0001 µM; in assay [2] it was 0.186 µM.

As to `CC[C@H]1C=C2NC(=O)CC[C@]2(C)C2CC[C@]3(C)C(C(C)CCCC(C)C)CCC3C21` (stereo not given in full), the concentration for half-maximal inhibition (IC50) in assay [1] amounted to 1.05 µM; in assay [2], 0.0086 µM.

Molecule `CC(C)CCCC(C)C1CCC2C3CCC4NC(=O)C=C[C@]4(C)C3CC[C@]12C` (stereo not given in full) displayed a 50% inhibitory concentration (IC50) in assay [2] of 0.005 µM.

Consider `CC(C)CCCC(C)C1CCC2C3C(CC[C@]12C)[C@@]1(C)CCC(=O)NC1=C[C@@H]3C` (stereo not given in full), for which the values for the IC50 in assay [1] and in assay [2] were 0.859 µM and 0.0025 µM, respectively.

In the case of `CC(C)CCCC(C)C1CCC2C3CC=C4NC(=O)CC[C@]4(C)C3CC[C@]12C` (stereo not given in full), the half-inhibitory concentration (IC50) in assay [2] was 0.0191 µM.

Turning to `CC(C)CCCC(C)C1CCC2C3C(CC[C@]12C)[C@@]1(C)CCC(=O)N(C)C1C[C@@H]3c1ccccc1` (stereo not given in full), the IC50 in assay [1] is 0.428 µM; in assay [2], 0.134 µM.

As for `CC(C)CCCC(C)C1CCC2C3CCC4N(C)C(=O)CC[C@]4(C)C3CC[C@]12C` (stereo not given in full), the 50% inhibitory concentration (IC50) was 0.218 µM in assay [1] and 0.0017 µM in assay [2].

As to `CC(C)CCCC(C)C1CCC2C3CCC4NC(=O)CC[C@]4(C)C3CC[C@]12C` (stereo not given in full), the IC50 in assay [1] came to 0.218 µM; in assay [2], 0.0026 µM.

Turning to `CCN1C(=O)CC[C@]2(C)C3CC[C@]4(C)C(C(C)CCCC(C)C)CCC4C3[C@@H](C)CC12` (stereo not given in full), the 50% inhibitory concentration (IC50) in assay [1] worked out at 1.39 µM; in assay [2], 0.0033 µM.

With `CC[C@H]1CC2NC(=O)CC[C@]2(C)C2CC[C@]3(C)C(C(C)CCCC(C)C)CCC3C21` (stereo not given in full), the IC50 came to 0.28 µM in assay [1] and 0.0027 µM in assay [2].

As for `CC(C)CCCC(C)C1CCC2C3C(CC[C@]12C)[C@@]1(C)CCC(=O)NC1C[C@@H]3C` (stereo not given in full), the 50% inhibitory concentration (IC50) in assay [1] stood at 0.28 µM; in assay [2], 0.0026 µM.

On to `CCC[C@H]1CC2NC(=O)CC[C@]2(C)C2CC[C@]3(C)C(C(C)CCCC(C)C)CCC3C21` (stereo not given in full), for which the half-inhibitory concentration (IC50) turned out to be 1.1 µM in assay [1] and 0.0095 µM in assay [2].

For `CC(C)CCCC(C)C1CCC2C3C(CC[C@]12C)[C@@]1(C)CCC(=O)NC1=C[C@@H]3c1ccccc1` (stereo not given in full), the values for the IC50 in assay [1] and in assay [2] were 1.34 µM and over 1 µM, respectively.

Consider `CC(C)CCCC(C)C1CCC2C3C(CC[C@]12C)[C@@]1(C)CCC(=O)N(C)C1=C[C@@H]3C` (stereo not given in full), for which the IC50 in assay [1] came to 0.147 µM; in assay [2] it was 0.0006 µM.

In the case of `CN1C(=O)CC[C@@H]2c3ccc(Cl)cc3CC[C@H]21` [BEXLOSTERIDE], the IC50 in assay [1] was found to be 1.75 µM; in assay [2] it was 0.0086 µM.

Turning to `CC(C)(C)NC(=O)[C@H]1CC[C@H]2[C@@H]3CC=C4C=C(C(=O)O)CC[C@]4(C)[C@H]3CC[C@]12C` [EPRISTERIDE], the IC50 in assay [1] is 0.0006 µM; in assay [2] it was over 1 µM.

Regarding `CC(C)(C)NC(=O)[C@H]1CC[C@H]2[C@@H]3CC[C@H]4NC(=O)C=C[C@]4(C)[C@H]3CC[C@]12C` [FINASTERIDE], the IC50 in assay [1] was under 0.0001 µM; in assay [2] it was 0.052 µM.
